The source made the active and inactive calls. Unless noted, the rule behind the calls is not given here.
What was measured:
[1] = target: Virion infectivity factor (Human immunodeficiency virus type 1 group M subtype B (isolate NY5)(HIV-1)) (UniProt P12504); assay: Antagonist activity against HIV-1 Vif in human MT4 cells assessed as inhibition of viral infection at 50 uM measured after 16 hrs by cell-based assay; conditions: Human immunodeficiency virus 1
Outline: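 Antiviral activity was measured against wild-type HIV-1 in permissive MT-4 cells as a Vif-specificity counter-screen. RN-18 was the positive control, and cells cultured without inhibitor were the negative control. "No activity" means no inhibition at 50 µM.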

[2] = target: Virion infectivity factor (Human immunodeficiency virus type 1 group M subtype B (isolate NY5)(HIV-1)) (UniProt P12504); assay: Antagonist activity against HIV-1 Vif in human H9 cells expressing A3G assessed as inhibition of viral replication by reverse transcriptase assay relative to vehicle-treated control; format: cell-based; conditions: Human immunodeficiency virus 1
Outline: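 Antiviral activity was measured against wild-type HIV-1 in non-permissive (A3G-expressing) H9 cells and reported as IC50. RN-18 was the positive control, and cells cultured without inhibitor were the negative control. Selected compounds were tested across doses, and MTS cell viability was checked in parallel at 50 µM.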

HeLa = assay: Cytotoxicity against human HeLa cells at 50 uM measured after 16 hrs by MTS assay relative to DMSO control; format: cell-based
[3] = target: Virion infectivity factor (Human immunodeficiency virus type 1 group M subtype B (isolate NY5)(HIV-1)) (UniProt P12504); assay: Antagonist activity against HIV-1 GFP-tagged Vif in human HEK293FT cells co-expressing HA-tagged A3G assessed as upregulation of A3G levels at 50 uM measured after 16 hrs by immunoblotting method; format: cell-based; conditions: Human immunodeficiency virus 1
Outline: (§1)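 HEK293FT cells co-expressing HA-tagged A3G and either GFP-tagged Vif or Vif were incubated with or without compound (50 µM) for 16 h. Cell extracts were immunoblotted with anti-HA (A3G), anti-GFP (Vif) and anti-GAPDH antibodies. Untreated cells served as the comparison, and choline chloride was included as a negative control in the triazole series.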

[4] = target: Virion infectivity factor (Human immunodeficiency virus type 1 group M subtype B (isolate NY5)(HIV-1)) (UniProt P12504); assay: Antagonist activity against HIV-1 GFP-tagged Vif in human HEK293FT cells co-expressing HA-tagged A3G assessed as downregulation of Vif expression expression at 50 uM measured after 16 hrs by immunoblotting method; format: cell-based; conditions: Human immunodeficiency virus 1; outline: as §1

Chain of Virion infectivity factor (Human immunodeficiency virus type 1 group M subtype B (isolate NY5)(HIV-1)) (P12504 whole entry): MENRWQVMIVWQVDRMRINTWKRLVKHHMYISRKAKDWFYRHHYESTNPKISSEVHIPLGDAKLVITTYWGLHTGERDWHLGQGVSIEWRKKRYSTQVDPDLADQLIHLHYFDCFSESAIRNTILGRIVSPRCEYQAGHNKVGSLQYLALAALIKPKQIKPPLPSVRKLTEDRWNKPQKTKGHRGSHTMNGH

Row | SMILES | Activity [1] | further results
1 | COc1ccc(OC)c(-n2cc(-c3ccccc3S(=O)(=O)c3ccc(C(F)(F)F)cc3)nn2)c1 | inactive | 
2 | COc1ccc(S(=O)(=O)c2ccccc2-c2cn(-c3cc(OC)ccc3OC)nn2)cc1 | inactive | 
3 | COC(=O)c1ccc(Sc2ccccc2-c2cn(-c3c(OC)cccc3OC)nn2)cc1 | inactive | inhibition [2]: Dose-dependent effect; Activity (HeLa): Non-Toxic
4 | COc1cccc(OC)c1-n1cc(-c2ccccc2Sc2ccc([N+](=O)[O-])cc2)nn1 | inactive | 
5 | COc1ccccc1-n1cc(-c2ccccc2S(=O)(=O)c2ccc(N)cc2)nn1 | inactive | Activity [3]: Active; Activity [4]: Active
6 | COc1ccccc1-n1cc(-c2ccccc2S(=O)(=O)c2ccc(C(F)(F)F)cc2)nn1 | inactive | 
7 | COc1ccc(-n2cc(-c3ccccc3Sc3ccc([N+](=O)[O-])cc3)nn2)c(OC)c1 | inactive | 
8 | COc1ccc(-n2cc(-c3ccccc3Sc3ccc(N)cc3)nn2)c(OC)c1 | inactive | 
9 | COc1ccc(Sc2ccccc2-c2cn(-c3cc(OC)ccc3OC)nn2)cc1 | inactive | 
10 | COC(=O)c1ccc(S(=O)(=O)c2ccccc2-c2cn(-c3c(OC)cccc3OC)nn2)cc1 | inactive | 
11 | COc1ccccc1-n1cc(-c2ccccc2Sc2ccc(N)cc2)nn1 | inactive | 
12 | COc1cccc(-n2cc(-c3ccccc3S(=O)(=O)c3ccc(C(=O)O)cc3)nn2)c1OC | inactive | 
13 | COc1ccc(OC)c(-n2cc(-c3ccccc3S(=O)(=O)c3ccc([N+](=O)[O-])cc3)nn2)c1 | inactive | inhibition [2]: Dose-dependent effect; Activity (HeLa): Non-Toxic
14 | COc1cccc(F)c1-n1cc(-c2ccccc2S(=O)(=O)c2ccc(N)cc2)nn1 | inactive | 
15 | COc1ccc(OC)c(-n2cc(-c3ccccc3Sc3ccc(N)cc3)nn2)c1 | inactive | 
16 | COc1cccc(OC)c1-n1cc(-c2ccccc2Sc2ccc(C(F)(F)F)cc2)nn1 | inactive | 
17 | COC(=O)c1ccc(S(=O)(=O)c2ccccc2-c2cn(-c3cccc(OC)c3OC)nn2)cc1 | inactive | 
18 | COc1ccc(S(=O)(=O)c2ccccc2-c2cn(-c3ccc(OC)cc3OC)nn2)cc1 | inactive | 
19 | COc1ccccc1-n1cc(-c2ccccc2S(=O)(=O)c2ccc([N+](=O)[O-])cc2)nn1 | inactive | 
20 | COc1cccc(OC)c1-n1cc(-c2ccccc2S(=O)(=O)c2ccc(C(F)(F)F)cc2)nn1 | inactive | 
21 | COc1cccc(F)c1-n1cc(-c2ccccc2Sc2ccc(C(=O)O)cc2)nn1 | inactive | 
22 | COC(=O)c1ccc(S(=O)(=O)c2ccccc2-c2cn(-c3c(F)cccc3OC)nn2)cc1 | inactive | 
23 | COc1ccc(OC)c(-n2cc(-c3ccccc3S(=O)(=O)c3ccc(N)cc3)nn2)c1 | inactive | inhibition [2]: Dose-dependent effect; Activity [3]: Active; Activity [4]: Active; Activity (HeLa): Non-Toxic
24 | COc1cccc(OC)c1-n1cc(-c2ccccc2S(=O)(=O)c2ccc(N)cc2)nn1 | inactive | 

Row | SMILES | Activity [1] | further results
25 | COc1ccc(OC)c(-n2cc(-c3ccccc3Sc3ccc(C(=O)O)cc3)nn2)c1 | inactive | 
26 | COC(=O)c1ccc(S(=O)(=O)c2ccccc2-c2cn(-c3ccccc3OC)nn2)cc1 | inactive | 
27 | COC(=O)c1ccc(Sc2ccccc2-c2cn(-c3c(F)cccc3OC)nn2)cc1 | inactive | 
28 | COc1ccc(Sc2ccccc2-c2cn(-c3cccc(OC)c3OC)nn2)cc1 | inactive | 
29 | COc1ccc(Sc2ccccc2-c2cn(-c3c(F)cccc3OC)nn2)cc1 | inactive | 
30 | COc1cccc(-n2cc(-c3ccccc3Sc3ccc(C(=O)O)cc3)nn2)c1OC | inactive | 
31 | COc1cccc(OC)c1-n1cc(-c2ccccc2Sc2ccc(C(=O)O)cc2)nn1 | inactive | 
32 | COc1cccc(OC)c1-n1cc(-c2ccccc2Sc2ccc(N)cc2)nn1 | inactive | 
33 | COC(=O)c1ccc(Sc2ccccc2-c2cn(-c3ccc(OC)cc3OC)nn2)cc1 | inactive | inhibition [2]: Dose-dependent effect; Activity (HeLa): Non-Toxic
34 | COc1cccc(-n2cc(-c3ccccc3Sc3ccc(N)cc3)nn2)c1OC | inactive | 
35 | COC(=O)c1ccc(Sc2ccccc2-c2cn(-c3cc(OC)ccc3OC)nn2)cc1 | inactive | Activity [3]: Active; Activity [4]: Active
36 | COc1cccc(OC)c1-n1cc(-c2ccccc2S(=O)(=O)c2ccc(C(=O)O)cc2)nn1 | inactive | 
37 | COc1ccc(S(=O)(=O)c2ccccc2-c2cn(-c3c(OC)cccc3OC)nn2)cc1 | inactive | 
38 | COc1ccc(-n2cc(-c3ccccc3S(=O)(=O)c3ccc(C(F)(F)F)cc3)nn2)c(OC)c1 | inactive | 
39 | COc1cccc(F)c1-n1cc(-c2ccccc2Sc2ccc(N)cc2)nn1 | inactive | 
40 | COc1cccc(-n2cc(-c3ccccc3S(=O)(=O)c3ccc(C(F)(F)F)cc3)nn2)c1OC | inactive | 
41 | COc1cccc(-n2cc(-c3ccccc3S(=O)(=O)c3ccc([N+](=O)[O-])cc3)nn2)c1OC | inactive | 
42 | COC(=O)c1ccc(S(=O)(=O)c2ccccc2-c2cn(-c3cc(OC)ccc3OC)nn2)cc1 | inactive | 
43 | COc1cccc(-n2cc(-c3ccccc3S(=O)(=O)c3ccc(N)cc3)nn2)c1OC | inactive | 
44 | COc1cccc(-n2cc(-c3ccccc3Sc3ccc([N+](=O)[O-])cc3)nn2)c1OC | inactive | inhibition [2]: Dose-dependent effect; Activity (HeLa): Non-Toxic
45 | COc1cccc(F)c1-n1cc(-c2ccccc2S(=O)(=O)c2ccc([N+](=O)[O-])cc2)nn1 | inactive | 
46 | COc1ccccc1-n1nncc1-c1ccccc1Sc1ccc([N+](=O)[O-])cc1 |  | Activity [3]: Active; Activity [4]: Active
47 | COc1cccc(F)c1-n1cc(-c2ccccc2S(=O)(=O)c2ccc(C(F)(F)F)cc2)nn1 | inactive | 
48 | COC(=O)c1ccc(Sc2ccccc2-c2cn(-c3cccc(OC)c3OC)nn2)cc1 | inactive | inhibition [2]: Dose-dependent effect; Activity (HeLa): Non-Toxic

Row | SMILES | Activity [1] | further results
49 | COc1ccc(Sc2ccccc2-c2cn(-c3ccccc3OC)nn2)cc1 | inactive | 
50 | COc1ccc(OC)c(-n2cc(-c3ccccc3Sc3ccc(C(F)(F)F)cc3)nn2)c1 | inactive | 
51 | COc1cccc(F)c1-n1cc(-c2ccccc2Sc2ccc(C(F)(F)F)cc2)nn1 | inactive | 
52 | COc1ccc(Sc2ccccc2-c2cn(-c3c(OC)cccc3OC)nn2)cc1 | inactive | 
53 | COc1ccccc1-c1nnc(-c2ccccc2Sc2ccc([N+](=O)[O-])cc2)o1 |  | Activity [3]: Active; Activity [4]: Active
54 | COc1ccc(S(=O)(=O)c2ccccc2-c2cn(-c3ccccc3OC)nn2)cc1 | inactive | 
55 | COc1ccccc1-n1cc(-c2ccccc2S(=O)(=O)c2ccc(C(=O)O)cc2)nn1 | inactive | Activity [3]: Active; Activity [4]: Active
56 | COc1ccc(-n2cc(-c3ccccc3S(=O)(=O)c3ccc(C(=O)O)cc3)nn2)c(OC)c1 | inactive | 
57 | COc1cccc(F)c1-n1cc(-c2ccccc2Sc2ccc([N+](=O)[O-])cc2)nn1 | inactive | 
58 | COc1ccc(S(=O)(=O)c2ccccc2-c2cn(-c3c(F)cccc3OC)nn2)cc1 | inactive | 
59 | COc1ccc(-n2cc(-c3ccccc3S(=O)(=O)c3ccc([N+](=O)[O-])cc3)nn2)c(OC)c1 | inactive | 
60 | COc1ccc(-n2cc(-c3ccccc3Sc3ccc(C(=O)O)cc3)nn2)c(OC)c1 | inactive | 
61 | COc1ccc(OC)c(-n2cc(-c3ccccc3S(=O)(=O)c3ccc(C(=O)O)cc3)nn2)c1 | inactive | Activity [3]: Active; Activity [4]: Active
62 | COc1cccc(-n2cc(-c3ccccc3Sc3ccc(C(F)(F)F)cc3)nn2)c1OC | inactive | 
63 | COc1ccc(S(=O)(=O)c2ccccc2-c2cn(-c3cccc(OC)c3OC)nn2)cc1 | inactive | 
64 | COc1ccc(-n2cc(-c3ccccc3Sc3ccc(C(F)(F)F)cc3)nn2)c(OC)c1 | inactive | 
65 | COc1cccc(F)c1-n1cc(-c2ccccc2S(=O)(=O)c2ccc(C(=O)O)cc2)nn1 | inactive | 
66 | COc1ccccc1-n1cc(-c2ccccc2Sc2ccc(C(=O)O)cc2)nn1 | inactive | 
67 | COc1ccc(-n2cc(-c3ccccc3S(=O)(=O)c3ccc(N)cc3)nn2)c(OC)c1 | inactive | 
68 | COc1ccc(Sc2ccccc2-c2cn(-c3ccc(OC)cc3OC)nn2)cc1 | inactive | 
69 | COC(=O)c1ccc(S(=O)(=O)c2ccccc2-c2cn(-c3ccc(OC)cc3OC)nn2)cc1 | inactive | 
70 | COC(=O)c1ccc(Sc2ccccc2-c2cn(-c3ccccc3OC)nn2)cc1 | inactive | 
71 | COc1cccc(OC)c1-n1cc(-c2ccccc2S(=O)(=O)c2ccc([N+](=O)[O-])cc2)nn1 | inactive | 
